Source: ChEMBL document CHEMBL4673384, “Studying Histone Deacetylase Inhibition and Apoptosis Induction of Psammaplin A Monomers with Modified Thiol Group” (ACS Med Chem Lett, 2021)
Calls of active or inactive are those of the source. The rule behind the calls is not given here.

What was measured:
[1] = test system: HL-60; assay: Induction of apoptosis in human HL-60 cells assessed as necrotic cells at 40 uM incubated for 24 hrs by propidium iodide and annexin-V FITC staining based FACS analysis (reference value: 0.1 %); type: functional
[2] = test system: HL-60; assay: Induction of apoptosis in human HL-60 cells assessed as cleavage of PARP at 20 uM after 24 hrs Western blot analysis; type: functional, cell-based
Outline: (§1)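 HL-60 cells were treated for 24 h at the indicated concentrations, then analysed by Western blot. Blots were probed for cleavage of PARP and caspase-3, -8 and -9. Ac-H3, Ac-α-tubulin and β-actin were also detected, with β-actin as the loading reference.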

[3] = test system: HL-60; assay: Induction of apoptosis in human HL-60 cells assessed as cleavage of caspase-3 at 20 uM after 24 hrs Western blot analysis; type: functional, cell-based; outline: as §1
[4] = test system: HL-60; assay: Induction of apoptosis in human HL-60 cells assessed as late apoptotic cells at 40 uM incubated for 24 hrs by propidium iodide and annexin-V FITC staining based FACS analysis (reference value: 1.7 %); type: functional
[5] = test system: HL-60; assay: Induction of apoptosis in human HL-60 cells assessed as viable cells at 20 uM incubated for 24 hrs by propidium iodide and annexin-V FITC staining based FACS analysis (reference value: 96.3 %); type: functional; conditions: read-out: Activity
[6] = molecular target: T1, Histone deacetylase 2 (Homo sapiens, UniProt Q92769); assay: Inhibition of recombinant full length C-terminal FLAG-tagged human HDAC2 expressed in baculovirus infected Sf9 cells using Boc-Lys(Ac)-AMC as substrate preincubated for 15 mins followed by substrate addition and measured after 60 mins by fluorescence based assay
[7] = molecular target: T2, Histone deacetylase 1 (Homo sapiens, UniProt Q13547); assay: Inhibition of recombinant full length C-terminal FLAG/His-tagged human HDAC1 expressed in baculovirus infected Sf9 cells using Boc-Lys(Ac)-AMC as substrate preincubated for 15 mins followed by substrate addition and measured after 60 mins by fluorescence based assay
[8] = molecular target: T2, Histone deacetylase 1; assay: Inhibition of HDAC1 in human HL-60 cells assessed as increase in Ac-H3 level at 2 uM incubated for 24 hrs by Western blot analysis; type: cell-based
Outline: (§2)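 Compound given to HL-60 cells for 24 h at the stated concentrations, then lysed. Acetyl-histone H3 and acetyl-α-tubulin levels were read by Western blot, with total H3, α-tubulin or β-actin as references.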

[9] = test system: HL-60; assay: Induction of apoptosis in human HL-60 cells assessed as necrotic cells at 20 uM incubated for 24 hrs by propidium iodide and annexin-V FITC staining based FACS analysis (reference value: 0.1 %); type: functional
[10] = molecular target: T3, Protein deacetylase HDAC6 (Homo sapiens, UniProt Q9UBN7); assay: Inhibition of recombinant full length C-terminal FLAG-tagged human HDAC6 expressed in baculovirus infected Sf9 cells using Boc-Lys(Ac)-AMC as substrate preincubated for 15 mins followed by substrate addition and measured after 60 mins by fluorescence based assay
T3 sequence (Q9UBN7 whole entry): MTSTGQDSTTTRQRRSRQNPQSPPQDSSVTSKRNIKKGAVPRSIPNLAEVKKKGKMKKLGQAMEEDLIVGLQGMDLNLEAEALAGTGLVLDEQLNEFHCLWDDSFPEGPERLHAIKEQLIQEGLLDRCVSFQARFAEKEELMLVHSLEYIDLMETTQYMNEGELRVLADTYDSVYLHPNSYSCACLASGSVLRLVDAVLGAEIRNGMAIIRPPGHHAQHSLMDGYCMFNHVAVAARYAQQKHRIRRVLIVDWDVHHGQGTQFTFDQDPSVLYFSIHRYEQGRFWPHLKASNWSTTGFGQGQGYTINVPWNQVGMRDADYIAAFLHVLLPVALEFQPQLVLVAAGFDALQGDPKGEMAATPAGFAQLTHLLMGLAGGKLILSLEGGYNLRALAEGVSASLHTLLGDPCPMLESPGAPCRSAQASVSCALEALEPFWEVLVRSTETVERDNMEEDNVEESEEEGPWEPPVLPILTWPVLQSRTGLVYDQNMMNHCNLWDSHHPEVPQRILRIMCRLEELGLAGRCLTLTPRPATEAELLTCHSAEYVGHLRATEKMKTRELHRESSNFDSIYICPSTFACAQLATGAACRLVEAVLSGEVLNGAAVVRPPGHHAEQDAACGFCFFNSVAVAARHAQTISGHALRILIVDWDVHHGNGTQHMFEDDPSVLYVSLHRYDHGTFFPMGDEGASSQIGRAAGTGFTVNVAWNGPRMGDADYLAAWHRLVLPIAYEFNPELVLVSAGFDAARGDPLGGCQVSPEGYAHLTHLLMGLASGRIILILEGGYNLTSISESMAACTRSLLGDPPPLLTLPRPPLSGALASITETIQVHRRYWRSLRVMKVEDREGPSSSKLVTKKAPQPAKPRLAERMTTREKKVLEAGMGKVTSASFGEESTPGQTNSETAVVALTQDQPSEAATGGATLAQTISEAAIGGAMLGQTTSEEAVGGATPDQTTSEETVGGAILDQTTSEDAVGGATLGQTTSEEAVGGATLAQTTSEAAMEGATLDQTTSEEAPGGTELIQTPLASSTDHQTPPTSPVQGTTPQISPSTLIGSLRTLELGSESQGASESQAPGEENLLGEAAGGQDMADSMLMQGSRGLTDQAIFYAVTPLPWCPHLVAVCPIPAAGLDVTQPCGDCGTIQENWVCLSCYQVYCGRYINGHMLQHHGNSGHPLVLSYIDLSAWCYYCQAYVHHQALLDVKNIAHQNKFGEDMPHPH

[11] = test system: HL-60; assay: Induction of apoptosis in human HL-60 cells assessed as cleavage of caspase-9 at 20 uM after 24 hrs Western blot analysis; type: functional, cell-based; outline: as §1
[12] = test system: HL-60; assay: Induction of apoptosis in human HL-60 cells assessed as early apoptotic cells at 40 uM incubated for 24 hrs by propidium iodide and annexin-V FITC staining based FACS analysis (reference value: 2.0 %); type: functional
[13] = test system: HL-60; assay: Induction of apoptosis in human HL-60 cells assessed as late apoptotic cells at 20 uM incubated for 24 hrs by propidium iodide and annexin-V FITC staining based FACS analysis (reference value: 1.7 %); type: functional
[14] = test system: HL-60; assay: Induction of apoptosis in human HL-60 cells assessed as cleavage of caspase-8 at 20 uM after 24 hrs Western blot analysis; type: functional, cell-based; outline: as §1
[15] = molecular target: Histone deacetylase 3 (Homo sapiens) (UniProt O15379); assay: Inhibition of HDAC3 in human HL-60 cells assessed as increase in Ac-H3 level at 20 uM incubated for 24 hrs by Western blot analysis; type: cell-based; outline: as §2
[16] = test system: HL-60; assay: Induction of apoptosis in human HL-60 cells assessed as viable cells at 40 uM incubated for 24 hrs by propidium iodide and annexin-V FITC staining based FACS analysis (reference value: 96.3 %); type: functional; conditions: read-out: Activity
[17] = test system: HL-60; assay: Induction of apoptosis in human HL-60 cells assessed as early apoptotic cells at 20 uM incubated for 24 hrs by propidium iodide and annexin-V FITC staining based FACS analysis (reference value: 2.0 %); type: functional
[18] = test system: HL-60; assay: Growth inhibition of human HL-60 cells after 72 hrs by trypan blue dye based assay; type: functional
Outline: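 HL-60 leukemia cells were exposed to compound for 72 h. Growth inhibition is reported as IG50 (half the growth inhibition concentration), as means plus SD of three independent experiments.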

[19] = molecular target: T1, Histone deacetylase 2; assay: Inhibition of HDAC2 in human HL-60 cells assessed as increase in Ac-H3 level at 2 uM incubated for 24 hrs by Western blot analysis; type: cell-based; outline: as §2
[20] = molecular target: Histone deacetylase 3/Nuclear receptor corepressor 2 (HDAC3/NCoR2) (Homo sapiens, UniProt O15379); assay: Inhibition of C-terminal His-tagged recombinant human HDAC3 (1 to 428 residues)/N-terminal GST-tagged recombinant human NCoR2 (395 to 489 residues) co-expressed in baculovirus infected Sf9 cells using Boc-Lys(Ac)-AMC as substrate preincubated for 15 mins followed by substrate addition and measured after 60 mins by fluorescence based assay
[21] = test system: HL-60; assay: Induction of apoptosis in human HL-60 cells assessed as late apoptotic cells at 2 uM incubated for 24 hrs by propidium iodide and annexin-V FITC staining based FACS analysis (reference value: 4.8 %); type: functional
[22] = molecular target: T4, Protein deacetylase HDAC6 (Homo sapiens) (UniProt Q9UBN7); assay: Inhibition of HDAC6 in human HL-60 cells assessed as increase in acetylated alpha tubulin level at 0.5 uM after 24 hrs by Western blot analysis; type: cell-based; outline: as §2
T4 sequence (whole entry): T3 sequence (Q9UBN7 whole entry)

[23] = test system: HL-60; assay: Induction of apoptosis in human HL-60 cells assessed as necrotic cells at 2 uM incubated for 24 hrs by propidium iodide and annexin-V FITC staining based FACS analysis (reference value: 0.3 %); type: functional
[24] = test system: HL-60; assay: Induction of apoptosis in human HL-60 cells assessed as early apoptotic cells at 2 uM incubated for 24 hrs by propidium iodide and annexin-V FITC staining based FACS analysis (reference value: 2.8 %); type: functional
[25] = test system: MCF7; assay: Antiproliferative activity against human MCF7 cells assessed as cell growth inhibition incubated for 96 hrs by MTT assay; type: functional
[26] = Toxicity in mouse LL/2 cells inoculated C57BL/6J mouse assessed as effect on body weight by measuring initial body weight at 100 mg/kg, ip administered for 12 days and measured for every 2 days (reference value: 18.6 +/- 0.8 g); type: organism-based; conditions: in vivo, 288 h, time 12 day
[27] = Antitumor activity against mouse LL/2 cells inoculated in C57BL/6J mouse assessed as tumor growth inhibition at 100 mg/kg, ip administered for 12 days; type: functional, Lewis lung carcinoma; parameters: scale not given: the % may be the effect or the level left; conditions: time 12 day
[28] = Toxicity in mouse LL/2 cells inoculated C57BL/6J mouse assessed as effect on body weight by measuring end body weight at 100 mg/kg, ip administered for 12 days and measured for every 2 days (reference value: 17.8 +/- 0.7 g); type: organism-based; conditions: in vivo, 288 h, time 12 day
[29] = Antitumor activity against mouse LL/2 cells inoculated in C57BL/6J mouse assessed as reduction of tumor weight at 100 mg/kg, ip administered for 12 days and measured at day 14 (reference value: 1.2 +/- 0.3 g); type: functional, Lewis lung carcinoma; conditions: time 12 day
[30] = Antiproliferative activity against mouse LL/2 cells assessed as cell growth inhibition incubated for 96 hrs by MTT assay; type: functional, Lewis lung carcinoma
[31] = test system: HCT-116; assay: Antiproliferative activity against human HCT-116 cells assessed as cell growth inhibition incubated for 96 hrs by MTT assay; type: functional
[32] = test system: A549; assay: Antiproliferative activity against human A549 cells assessed as cell growth inhibition incubated for 96 hrs by MTT assay; type: functional

Histone deacetylase 3/Nuclear receptor corepressor 2 (HDAC3/NCoR2), sequence (O15379 whole entry, the tested form may be a part): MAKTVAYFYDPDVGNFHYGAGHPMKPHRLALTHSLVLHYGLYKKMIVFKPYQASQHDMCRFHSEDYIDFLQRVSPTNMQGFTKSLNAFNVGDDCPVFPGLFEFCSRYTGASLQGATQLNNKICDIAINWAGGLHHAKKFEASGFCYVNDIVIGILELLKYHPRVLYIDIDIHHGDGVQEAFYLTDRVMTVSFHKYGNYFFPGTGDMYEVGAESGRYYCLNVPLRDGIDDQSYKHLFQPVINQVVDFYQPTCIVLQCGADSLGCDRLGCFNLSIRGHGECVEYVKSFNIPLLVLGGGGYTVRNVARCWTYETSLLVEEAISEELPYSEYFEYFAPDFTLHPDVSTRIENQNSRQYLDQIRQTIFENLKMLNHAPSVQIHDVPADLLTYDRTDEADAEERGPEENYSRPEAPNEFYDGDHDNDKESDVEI
Histone deacetylase 3/Nuclear receptor corepressor 2 (HDAC3/NCoR2), sequence (Q9Y618 whole entry, further chain, the tested form may be a part): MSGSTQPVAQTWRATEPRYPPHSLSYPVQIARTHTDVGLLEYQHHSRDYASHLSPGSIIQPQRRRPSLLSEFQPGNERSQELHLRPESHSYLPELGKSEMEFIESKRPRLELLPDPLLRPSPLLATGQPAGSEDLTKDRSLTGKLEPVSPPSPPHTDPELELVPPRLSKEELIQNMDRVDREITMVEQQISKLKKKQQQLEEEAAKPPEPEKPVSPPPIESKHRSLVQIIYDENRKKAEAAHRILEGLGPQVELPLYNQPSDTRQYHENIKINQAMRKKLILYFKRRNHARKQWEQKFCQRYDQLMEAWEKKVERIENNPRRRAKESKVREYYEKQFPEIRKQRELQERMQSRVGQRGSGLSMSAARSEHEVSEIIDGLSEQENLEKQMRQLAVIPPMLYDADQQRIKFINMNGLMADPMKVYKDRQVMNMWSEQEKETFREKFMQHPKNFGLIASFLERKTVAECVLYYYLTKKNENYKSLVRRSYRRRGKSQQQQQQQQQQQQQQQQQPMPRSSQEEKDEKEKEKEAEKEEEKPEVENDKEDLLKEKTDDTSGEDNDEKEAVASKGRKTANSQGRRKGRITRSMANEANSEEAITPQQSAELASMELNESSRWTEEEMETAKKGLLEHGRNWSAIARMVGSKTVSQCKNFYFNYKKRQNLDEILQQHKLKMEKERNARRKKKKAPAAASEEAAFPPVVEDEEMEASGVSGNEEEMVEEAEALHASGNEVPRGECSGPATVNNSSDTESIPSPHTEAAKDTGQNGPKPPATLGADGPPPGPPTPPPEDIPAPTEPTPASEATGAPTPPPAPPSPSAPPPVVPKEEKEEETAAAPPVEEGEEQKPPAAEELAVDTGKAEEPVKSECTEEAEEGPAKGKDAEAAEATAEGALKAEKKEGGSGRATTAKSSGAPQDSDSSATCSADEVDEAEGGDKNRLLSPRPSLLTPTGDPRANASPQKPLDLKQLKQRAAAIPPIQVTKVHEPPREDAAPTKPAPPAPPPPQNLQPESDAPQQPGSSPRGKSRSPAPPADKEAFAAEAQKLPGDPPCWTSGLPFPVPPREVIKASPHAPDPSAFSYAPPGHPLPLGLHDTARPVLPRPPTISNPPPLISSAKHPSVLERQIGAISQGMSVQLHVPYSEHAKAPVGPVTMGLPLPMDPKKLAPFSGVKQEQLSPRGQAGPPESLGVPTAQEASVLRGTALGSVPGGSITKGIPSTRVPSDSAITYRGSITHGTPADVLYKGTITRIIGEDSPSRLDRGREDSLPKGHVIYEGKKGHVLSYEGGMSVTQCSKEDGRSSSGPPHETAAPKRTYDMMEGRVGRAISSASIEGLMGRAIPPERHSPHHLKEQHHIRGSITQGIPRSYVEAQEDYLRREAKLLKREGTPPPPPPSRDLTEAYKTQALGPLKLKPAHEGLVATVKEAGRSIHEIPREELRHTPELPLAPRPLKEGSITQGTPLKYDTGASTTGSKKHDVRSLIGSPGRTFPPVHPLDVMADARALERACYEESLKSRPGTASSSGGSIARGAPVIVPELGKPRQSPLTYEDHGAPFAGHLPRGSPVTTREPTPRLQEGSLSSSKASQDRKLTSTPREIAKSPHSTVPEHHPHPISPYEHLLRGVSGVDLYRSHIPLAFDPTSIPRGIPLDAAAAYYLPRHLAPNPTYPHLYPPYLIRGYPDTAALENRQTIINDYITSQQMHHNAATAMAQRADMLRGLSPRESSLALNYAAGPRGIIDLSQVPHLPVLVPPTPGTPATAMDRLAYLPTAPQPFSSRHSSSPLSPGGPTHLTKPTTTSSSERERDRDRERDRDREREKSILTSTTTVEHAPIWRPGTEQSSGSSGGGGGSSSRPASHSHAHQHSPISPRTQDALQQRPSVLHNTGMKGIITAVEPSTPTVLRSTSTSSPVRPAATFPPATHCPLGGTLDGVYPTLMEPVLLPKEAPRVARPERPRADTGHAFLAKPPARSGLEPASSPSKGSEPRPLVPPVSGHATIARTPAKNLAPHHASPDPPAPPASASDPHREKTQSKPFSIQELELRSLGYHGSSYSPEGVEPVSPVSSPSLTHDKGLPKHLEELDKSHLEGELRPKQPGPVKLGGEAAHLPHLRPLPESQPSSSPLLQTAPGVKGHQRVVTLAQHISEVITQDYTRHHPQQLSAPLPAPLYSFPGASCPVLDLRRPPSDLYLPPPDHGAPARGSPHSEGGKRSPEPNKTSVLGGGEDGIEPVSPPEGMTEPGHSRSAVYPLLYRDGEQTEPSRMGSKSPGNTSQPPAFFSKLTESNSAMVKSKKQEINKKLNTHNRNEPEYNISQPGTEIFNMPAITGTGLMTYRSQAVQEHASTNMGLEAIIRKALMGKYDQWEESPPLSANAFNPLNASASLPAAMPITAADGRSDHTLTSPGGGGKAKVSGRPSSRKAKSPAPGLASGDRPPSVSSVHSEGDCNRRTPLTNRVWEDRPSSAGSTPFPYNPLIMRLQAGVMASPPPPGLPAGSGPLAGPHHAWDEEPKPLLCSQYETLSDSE
T1 sequence (Q92769 whole entry): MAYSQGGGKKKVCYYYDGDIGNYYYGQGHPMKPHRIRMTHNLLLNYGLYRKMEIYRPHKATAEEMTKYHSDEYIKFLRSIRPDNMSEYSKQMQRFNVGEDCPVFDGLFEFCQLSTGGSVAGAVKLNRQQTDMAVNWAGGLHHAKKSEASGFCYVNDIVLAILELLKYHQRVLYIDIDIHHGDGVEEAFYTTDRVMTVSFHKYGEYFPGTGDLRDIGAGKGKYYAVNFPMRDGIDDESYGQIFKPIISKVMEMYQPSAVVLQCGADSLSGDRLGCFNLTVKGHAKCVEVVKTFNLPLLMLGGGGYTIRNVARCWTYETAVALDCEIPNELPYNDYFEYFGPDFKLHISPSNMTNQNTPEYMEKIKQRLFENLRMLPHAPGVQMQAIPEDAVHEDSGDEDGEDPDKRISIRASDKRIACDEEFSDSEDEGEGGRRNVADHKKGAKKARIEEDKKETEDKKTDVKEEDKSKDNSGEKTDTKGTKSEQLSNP
T2 sequence (Q13547 whole entry): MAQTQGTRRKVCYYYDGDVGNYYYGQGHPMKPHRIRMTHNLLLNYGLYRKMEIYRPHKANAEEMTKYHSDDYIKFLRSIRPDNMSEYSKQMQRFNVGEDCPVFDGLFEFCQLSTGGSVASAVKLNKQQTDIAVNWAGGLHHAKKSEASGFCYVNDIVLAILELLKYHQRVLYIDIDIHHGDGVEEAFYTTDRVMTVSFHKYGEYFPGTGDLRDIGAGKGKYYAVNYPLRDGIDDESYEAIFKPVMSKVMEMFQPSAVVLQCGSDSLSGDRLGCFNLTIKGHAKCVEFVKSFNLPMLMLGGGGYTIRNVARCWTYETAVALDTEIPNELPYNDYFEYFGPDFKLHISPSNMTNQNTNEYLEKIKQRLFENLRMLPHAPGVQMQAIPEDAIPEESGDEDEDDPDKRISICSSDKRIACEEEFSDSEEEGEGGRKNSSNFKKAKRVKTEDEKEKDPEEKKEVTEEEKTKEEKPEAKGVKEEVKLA
Histone deacetylase 3 (Homo sapiens), sequence (O15379 whole entry): as the sequence (O15379 whole entry, the tested form may be a part) above

## Nc1ccccc1NC(=O)CCCCCCNC(=O)/C(Cc1ccc(O)c(Br)c1)=N/O
[1]
  Activity: 0.6%
[2]
  Activity: inactive
[3]
  Activity: inactive
[4]
  Activity: 8.4%
[5]
  viability at 20 µM: 94.2%
[6]
  IC50: > 1 µM
[7]
  IC50: > 1 µM
[8]
  inhibition: inactive
[9]
  Activity: 0.1%
[10]
  IC50: > 1 µM
[11]
  Activity: inactive
[12]
  Activity: 3.1%
[13]
  Activity: 4%
[14]
  Activity: inactive
[15]
  inhibition: Active
[16]
  viability at 40 µM: 87.9%
[17]
  Activity: 1.7%
[18]
  IG50: 14 µM
[19]
  inhibition: inactive
[20]
  IC50: 0.13 µM

## O=C(CCCCCCC(=O)Nc1ccc([C@H]2O[C@@H](CSc3nc(-c4ccccc4)c(-c4ccccc4)o3)C[C@@H](c3ccc(CO)cc3)O2)cc1)NO [TUBACIN]
[21]
  Activity: 8.8%
[22]
  inhibition: Active
[23]
  Activity: 0.8%
[24]
  Activity: 3.9%

## Nc1ccccc1NC(=O)CCCCCCCNC(=O)/C(Cc1ccc(O)c(Br)c1)=N/O
[25]
  IG50: 17.9 µM
[26]
  Activity: 18.6 g
[27]
  Activity: 36.5%
[6]
  IC50: > 1 µM
[7]
  IC50: > 1 µM
[10]
  IC50: > 1 µM
[28]
  Activity: 18.5 g
[29]
  Activity: 0.8 g
[30]
  IG50: 12.2 µM
[18]
  IG50: 5.2 µM
[31]
  IG50: 11.9 µM
[32]
  IG50: 26 µM
[20]
  IC50: 0.17 µM

## Nc1ccccc1NC(=O)CCCCCNC(=O)/C(Cc1ccc(O)c(Br)c1)=N/O
[1]
  Activity: 0.4%
[2]
  Activity: inactive
[3]
  Activity: inactive
[4]
  Activity: 10.2%
[5]
  viability at 20 µM: 95.6%
[6]
  IC50: > 1 µM
[7]
  IC50: > 1 µM
[8]
  inhibition: inactive
[9]
  Activity: 0.1%
[10]
  IC50: > 1 µM
[11]
  Activity: inactive
[12]
  Activity: 3.8%
[13]
  Activity: 2.8%
[14]
  Activity: inactive
[15]
  inhibition: Active
[16]
  viability at 40 µM: 85.7%
[17]
  Activity: 1.5%
[18]
  IG50: 14.3 µM
[19]
  inhibition: inactive
[20]
  IC50: 0.18 µM
